Compound activity as filed in PubChem BioAssay.
SIRT5 block = SIRT5 desuccinylase inhibitors, primary screen, biochemical, fluorescence imaging, single point, set 5 | NAD-dependent protein deacylase sirtuin-5, mitochondrial (Homo sapiens), Q9NXA8 | inhibition, % at 15 µM | hit rate 1.1% among 330,000 | Purified SirT5, succinyl-peptide AMC, trypsin-coupled fluorescence; in the data active = inhibition above about 15%
Target sequence (Q9NXA8 whole entry, looked up): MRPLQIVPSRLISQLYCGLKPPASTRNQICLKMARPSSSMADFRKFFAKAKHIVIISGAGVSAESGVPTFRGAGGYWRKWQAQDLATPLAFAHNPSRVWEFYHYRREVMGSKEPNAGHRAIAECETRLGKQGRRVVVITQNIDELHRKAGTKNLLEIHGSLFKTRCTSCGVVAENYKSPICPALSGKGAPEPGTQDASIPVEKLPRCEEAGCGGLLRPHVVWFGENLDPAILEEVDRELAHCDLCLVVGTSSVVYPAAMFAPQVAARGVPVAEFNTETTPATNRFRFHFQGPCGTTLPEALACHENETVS
Ecoli rRNA inh = reduced GFP signal of wild-type E. coli, primary screen, bacterial rRNA inhibitor project, GFP/RFP fluorescence, OD600, single point. E. coli WT GFP vs humanized-ribosome RFP mutants, 24 h; hits give low values; DMSO median 0, no signal -100. GFP signal change (wild-type ribosome), % (no concentration beside the values). hit rate 1.6% among 350,000;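 active = significant combined selectivity score with lowered wild-type GFP, culture density cut under 30%, mutant RFP and density less affected; inactive = any of these conditions unmet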
ERAP1 inh = human ERAP1 aminopeptidase inhibitors, primary screen, biochemical, single point, plate reader | Endoplasmic reticulum aminopeptidase 1 (Homo sapiens), Q9NZ08 | recombinant ERAP1, Leu-AMC fluorescence, 60 min | inhibition, % at 10.7 µM | hit rate 0.15% among 340,000;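 active = mean replicate inhibition of at least 30%, or all replicates individually reaching that 30% level; inactive = mean below 30% and not every replicate reaching it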;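 note: 0% = neutral control wells and 100% = L-leucinethiol positive control wells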
F508del corr = F508del CFTR correction, initial screen, CFBE line, single point; activity (quench increase), % at 7.58 µM; AID 720511, 2013; hit rate 0.36% among 350,000; CFBE cells, YFP halide quenching; stimulated with forskolin plus potentiator P3; % fluorescence drop versus neutral controls;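 active = mean added fluorescence quench of at least 8% versus neutral control, with both replicates also reaching 8%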;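 note: cells transiently co-express mutant CFTR-F508del with the halide-sensitive YFP; corrector assay measuring rescue of mutant channel to the surface after 24 h compound exposure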
S100A4 inh HTS = inhibitors of S100A4-myosin IIA peptide binding, primary screen, biochemical, fluorescence polarization, TAMRA-MyoIIA peptide; Protein S100-A4 (Homo sapiens), P26447; inhibition, % at 10.7 µM; hit rate 0.14% among 360,000; AID 652163, 2013;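 active = mean inhibition of at least 70% across replicates, with every replicate also reaching that level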
Target sequence (P26447 whole entry, looked up): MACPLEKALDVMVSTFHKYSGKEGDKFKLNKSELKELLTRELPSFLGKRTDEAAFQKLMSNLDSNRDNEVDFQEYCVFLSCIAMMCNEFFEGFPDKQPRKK
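Material: S100A4 monomer (human). Medium: Calcium-containing HEPES buffer, pH 7.2. Probe or stimulus: labelled myosin peptide probe, 5 nM. Compound dosing: one concentration per compound. Timing: polarization read 5 min after assay mix addition, stable 5–60 min. Benchmarks: DMSO as neutral control, TFP as positive control.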
Starred values were filed as active, the others as inactive; . = no result given. An excerpt weighted towards active compounds, which were near 3.1% of everything screened.

SMILES	SIRT5 block	Ecoli rRNA inh	ERAP1 inh	F508del corr	S100A4 inh HTS
CC1(C)CC(=O)C(C(c2ccc(Br)cc2)C2C(=O)CC(C)(C)CC2=O)C(=O)C1	-8	5	0	-1	-10
C[C@@H]1CN([C@@H](C)CO)S(=O)(=O)c2ccc(C#CC3(O)CCCC3)cc2O[C@@H]1CN(C)C(=O)Nc1ccccc1	5	-5	2	2	2
CN1[C@@H]2c3ccc(-c4ccccc4)c(=O)n3C[C@@H]2[C@@H](CO)[C@@H]1C(=O)N1CCc2ccccc2C1	-1	0	2	.	-1
CN1C(=O)c2cc(NC(=O)C3CC3)ccc2OC[C@@H]2O[C@H](CC(=O)NC3CCC3)CC[C@H]21	2	1	-1	1	7
O=C(COC(=O)/C=C/c1ccc(Cl)cc1)Nc1cccc(S(=O)(=O)NC2=NCCCCC2)c1	-5	-20*	-4	-3	-9
O=c1[nH]c(Cc2ccc(F)cc2)nc2scc(-c3ccc(F)cc3)c12	21*	3	-3	-3	-2
Cc1cccc(C)c1NC(=O)C1=C(O)c2sccc2N(C)S1(=O)=O	21*	5	9	0	19
COc1ccc(/C=C2\CCc3ccccc3C2=O)cc1CN1CCOCC1	0	-30*	4	-1	18
COc1ccc2c3c(n(C)c2c1)[C@H](CO)NCC31CCN(Cc2cc(-c3ccccc3)on2)CC1	12	1	-3	12*	5
CC(C)(C)N(Cc1ccccc1)C(=O)CN1C(=O)c2ccccc2S1(=O)=O	-5	-24*	-2	-1	-22
COc1cc(/C=C2/SC(=S)N(Cc3ccccc3)C2=O)ccc1OS(C)(=O)=O	-4	9	-1	-1	1
COC(=O)c1cn(C(=O)c2ccc(C)cc2C)c2ccccc12	-1	1	2	11*	0
C[C@@H]1CN([C@@H](C)CO)C(=O)c2cc(-c3ccncc3)cnc2O[C@H]1CN(C)C(=O)Cc1cccnc1	.	4	.	-2	.
O=c1cc(O)c2sc3nc4c(c(C(F)(F)F)c3c2[nH]1)CCCCC4	17*	-9	.	-4	-1
CC(=O)c1cccc(NC(=O)Nc2cnn(Cc3ccc(F)cc3)c2)c1	-4	-22*	1	1	1
C/C=C/c1ccc2c(c1)O[C@@H](CN(C)C(=O)c1cnccn1)[C@H](C)CN([C@@H](C)CO)S2(=O)=O	-1	-2	-4	1	5
C=CCNC(=S)NNC(=O)c1ccco1	0	15	-3	1	-3
O=S(=O)(NCc1ccc2c(c1)OCO2)c1cccc(F)c1	13	-2	-3	-1	-1
CCOc1ccc2[nH]c3c(N4CCN(C(=O)c5ccco5)CC4)ncnc3c2c1	-4	-36*	1	0	-21
CC(C)n1cc(/C=C/c2cc[n+](C)cc2)c2ccccc21	8	79	24	9.2*	-18
C[C@@H]1CCCCO[C@@H](CN(C)C(=O)c2ccccc2)[C@H](C)CN([C@@H](C)CO)C(=O)c2cc(NC(=O)c3ccccc3)ccc2O1	-3	-21*	0	0	-5
Cc1ccc(S(=O)(=O)N(C)C[C@@H]2Oc3ncc(-c4ccncc4)cc3C(=O)N([C@@H](C)CO)C[C@@H]2C)cc1	2	.	3	-1	19
CC1CCC(C(C)C)C(OCC(O)CN2CCOCC2)C1 (stereo unspecified)	-1	-12	1	-1	5
O=C(NCc1cccnc1)c1ccc([N+](=O)[O-])o1	-7	4	9	.	4
CNc1snc(C)c1C(=O)OC(C)C(=O)c1ccc(F)cc1 (stereo unspecified)	-1	-24*	-6	0	-1
SMILES	SIRT5 block	Ecoli rRNA inh	ERAP1 inh	F508del corr	S100A4 inh HTS
C[C@@H]1CCCCO[C@H](CN(C)Cc2ccc(C(=O)O)cc2)[C@H](C)CN([C@@H](C)CO)C(=O)c2cc(NC(=O)Nc3ccccc3)ccc2O1	3	-2	-6	0	-3
CC(=O)NC(c1ccc(C)cc1)c1cc([N+](=O)[O-])c2cccnc2c1O (stereo unspecified)	8	-25*	-2	2	-12
Cc1cc(=O)oc2cc(NS(=O)(=O)c3ccc(F)cc3)ccc12	-77	-22*	-94	1	-6
COC(=O)C[C@H]1CC[C@H]2[C@@H](COC[C@H](O)CN2S(=O)(=O)c2ccccc2OC)O1	17*	1	0	-1	-5
O=[N+]([O-])c1ccc(C[n+]2cc(-c3ccccc3)n3c2CCCCC3)cc1	-5	12	1	1	0
O=C(Nc1cc(C(=O)Nc2ccccc2C(=O)O)cc(C(=O)Nc2ccccc2C(=O)O)c1)c1ccccc1	25*	-6	0	-2	-6
Nc1nn(-c2ccccc2)c(N)c1N=Nc1ccccc1F	-1	-37*	1	4	5
O=[N+]([O-])c1ccccc1CN1CCN(S(=O)(=O)Cc2ccccc2)CC1	-4	-2	3	-5	105*
S=C(NCCc1ccccc1)N/N=C/c1ccc(Cl)cc1	8	-28*	.	0	-2
CCCNC(=O)[C@H]1[C@H](CO)[C@H]2Cn3c(ccc(-c4ccccc4F)c3=O)[C@H]2N1C(=O)C1CCC1	-2	0	.	0	13
CC(C)CCNc1c(-c2cccs2)nc2ccccn12	-6	-26*	-3	0	-4
CCNC(=O)C[C@H]1CC[C@@H]2[C@H](COc3ccc(NC(=O)c4cccc(C(F)(F)F)c4)cc3C(=O)N2C)O1	.	-1	.	2	.
O=S1(=O)c2ccc(Br)cc2N2CCC[C@@H]2CN1Cc1ccc(Cl)cc1	-6	2	-3	0	-6
O=C(C[C@H]1C=C[C@H](NC(=O)C2CCOCC2)[C@H](CO)O1)Nc1nccs1	-3	3	-6	0	5
COc1ccc(/C=C/C(=O)Nc2cc(S(=O)(=O)N3CCOCC3)ccc2N2CCCC2)cc1OC	.	-22*	0	5	-3
COc1ccc(S(=O)(=O)N(C)C[C@@H]2OCCCC[C@@H](C)Oc3ccc(NS(=O)(=O)c4ccc(Cl)cc4)cc3C(=O)N([C@@H](C)CO)C[C@H]2C)cc1	17*	0	2	0	-3
CC(C)(C)c1ccc(CC(=O)N2CCC2(C)C(=O)NS(=O)(=O)c2cccc(Cl)c2)cc1 (stereo unspecified)	-5	-33*	4	2	3
COc1ccc(NC(=O)N2CCCCN3[C@H](CO)[C@@H](c4ccc(-c5ccccc5F)cc4)[C@@H]3C2)cc1	18*	-40	0	2	-23
